An excerpt weighted towards active compounds, which were near 2.9% of everything screened.
B2AR ag: activates human beta-2 adrenergic receptor causing internalization; P07550; Am2.2-beta2AR cells, FAP receptor internalization, flow cytometry; response, % (concentration not given with the values); 0.43% of 340,000 active;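 active = response above a set limit, near 3 SD of response in nonfluorescent compounds, cut at about 42% in these data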
ATG4B inh: ATG4B (human) cysteine protease inhibition; 0.51% of 340,000 active; inhibition, % at 8.33 µM; Q9Y4P1; ATG4B cleavage of LC3-PLA2, NBD-HPC fluorescence, 1 h; in the data active = inhibition above about 40%
MEKK3 PB1 HTS: MEKK3-MEK5 PB1 interaction, increase or decrease; AID 1529; bead-based flow cytometry, Alexa488-MEK5 binding to MEKK3; actives lie on both sides; 0 = blocked by unlabeled MEK5, 100 = vehicle; binding response (% of control), % at 10 µM; 1.4% of 290,000 active; Q99759;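 active = binding response more than 3 SD above or below the average of its plate-row segment, actives on both sides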;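 also: Alexa488 bead fluorescence after subtracting the streptavidin-only scavenger bead signal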
Target sequence (Q99759 whole entry, looked up): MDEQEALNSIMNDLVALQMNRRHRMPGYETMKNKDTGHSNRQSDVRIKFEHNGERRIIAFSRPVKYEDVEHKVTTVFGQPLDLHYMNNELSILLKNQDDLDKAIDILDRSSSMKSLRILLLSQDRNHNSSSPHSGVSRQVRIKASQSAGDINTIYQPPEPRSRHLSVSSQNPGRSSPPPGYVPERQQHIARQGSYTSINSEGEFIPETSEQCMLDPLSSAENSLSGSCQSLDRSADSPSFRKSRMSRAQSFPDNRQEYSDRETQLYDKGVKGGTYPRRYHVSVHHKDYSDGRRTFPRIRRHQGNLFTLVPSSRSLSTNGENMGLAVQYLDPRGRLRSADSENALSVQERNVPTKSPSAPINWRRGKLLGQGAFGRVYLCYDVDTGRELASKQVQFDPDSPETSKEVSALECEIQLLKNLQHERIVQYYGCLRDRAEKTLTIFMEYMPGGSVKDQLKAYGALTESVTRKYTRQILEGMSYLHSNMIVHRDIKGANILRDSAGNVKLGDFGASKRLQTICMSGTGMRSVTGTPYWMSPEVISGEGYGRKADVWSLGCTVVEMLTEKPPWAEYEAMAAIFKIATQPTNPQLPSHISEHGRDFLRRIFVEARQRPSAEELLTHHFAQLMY
MEKK2 mut-MEK5: signal of MEK5 binding to mutant human MEKK2 PB1 domain; AID 1530; 0.35% of 290,000 active; bead flow cytometry, Alexa488-MEK5 binding to MEKK2 mutant; percent response, % at 10 µM; in the data active = percent response above about 24%, passing the limit was not always enough
Dynein transport: blocks dynein driven cargo transport along microtubules; 3617.4 mouse cells, GR-EGFP nuclear translocation imaging; test concentration mostly 20 µM; stimulated with dexamethasone, 1 µM; active compounds read low; z-score, hits read low; 0.47% of 220,000 active;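 active = plate z-score of nuclear minus cytoplasmic receptor signal below a set negative limit, without overly bright fluorescence or cell loss, cut at about -3.5 in these data, passing the limit was not always enough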;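 also: z-score of nuclear minus cytoplasmic ring GR-EGFP intensity difference per well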
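Buffer or medium: tet-free medium with charcoal-stripped serum / Also added: dexamethasone agonist, 1.0 µM final, for 30 min / Timing: induction 48 h, compound 1 h, agonist 30 min / Measured by: high-content fluorescence imaging after fixation / Read-out: nuclear-to-cytoplasmic GR-EGFP distribution per well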
MEKK2wt PB1 HTS: raises or lowers MEK5 binding to wildtype human MEKK2 PB1 domain; Q9Y2U5; bead flow cytometry, Alexa488-MEK5 binding to MEKK2 WT; actives lie on both sides; binding response (% of control), % at 10 µM; 1.1% of 290,000 active; in the data active = binding response below about 67% or above about 130%
ATG4B confirm: ATG4B (human) inhibition, single-dose confirmed. inhibition, % at 8.33 µM. shares compounds with ATG4B inh. ATG4B protease fluorescent substrate cleavage assay. 92% of 320 active; in the data active = inhibition above about 39%
PLA2 ctr: PLA2 (human) inhibition in ATG4B counter-screen; shares compounds with ATG4B inh; purified PLA2, NBD-C6-HPC fluorescence, 45 min; inhibition, % at 8.33 µM; 66% of 1,600 active; AID 588402; in the data active = inhibition above about 50%
A number is an active result; - = inactive; . = not tested or not shown.

SMILES	B2AR ag	ATG4B inh	MEKK3 PB1 HTS	MEKK2 mut-MEK5	Dynein transport	MEKK2wt PB1 HTS	PLA2 ctr	others
COc1ccc(S(=O)(=O)N2CCCCC2)cc1NC(=S)Nc1cccc(Cl)c1C	-	71	-	-	-	-	73
CC(C)(C)N(Cc1ccccc1)C(=O)COC(=O)C1CC(=O)N(Cc2ccccc2)C1 (stereo not drawn)	-	-	.	.	.	.	.
CCCCn1c(N)c(N(CCOC)C(=O)COC(=O)COc2cc(C)c(Cl)cc2C(C)C)c(=O)[nH]c1=O	-	51	.	.	.	.	58
O=c1oc(-c2ccccc2)nc2sc3c(c12)CCC3	-	56	-	-	-	-	-	ATG4B confirm=72
CCCCNC(=O)c1cccc(S(=O)(=O)N2CC3(C)CC2CC(C)(C)C3)c1 (stereo not drawn)	-	-	.	.	.	.	.
O=C(O)c1ccc(Cn2ccc3ccccc32)o1	-	-	-	-	.	-	.
CCn1c(SCc2ccccc2Cl)nc2nc3c(cc2c1=O)CCCC3	-	40	-	-	-	-	-	ATG4B confirm=66
Cc1c(C(=O)Nc2ccccc2[N+](=O)[O-])csc1-c1ccccc1	-	59	-	-	-	-	-
CCC[C@@H]1CCCC/C=C\CCCC(=O)OCCN1C(=O)OC(C)(C)C	-	-	.	.	.	.	.
Fc1ccc(CNC(=S)NCc2ccccc2)cc1	-	43	-	-	.	-	-	ATG4B confirm=71
Cc1ccc(S(=O)(=O)N2CCC(C(=O)NCc3ccccc3Cl)CC2)cc1	-	46	-	-	-	-	-	ATG4B confirm=67
Cc1cc(C)n2nc(SCC(=O)N(CCC#N)c3ccccc3F)nc2n1	-	-	.	.	.	.	.
Cc1ccc(-c2cc(=O)c3cc(F)ccc3[nH]2)cc1	-	-	-	-	-	-	.
COC(=O)NNC(=O)COc1cc(C)c(Br)cc1C(C)C	-	41	-	-	-	-	-
COc1ccc(CCNC(=O)C(C)n2nc(C)n3c(cc4occc43)c2=O)cc1OC (stereo not drawn)	-	-	-	-	.	-	.
O=C(Nc1nnc(SCc2cccc3ccccc23)s1)C1COc2ccccc2O1 (stereo not drawn)	-	44	-	-	-	-	62
COc1ccc(Cl)cc1NC(=O)c1noc(C)c1[N+](=O)[O-]	-	-	-	-	.	-	.
CCOc1ccccc1C(=O)N/N=C/c1coc2ccc(C)cc2c1=O	-	65	-	-	.	-	76
O=C(O)Cc1sc(-c2ccccc2)nc1-c1ccccc1	-	-	-	-	-	-	.
COc1cccc(/C=N/NC(=O)c2c(C)nc3ccc(Cl)cn23)c1O	-	-	-	-	.	-	.
C[C@H](CO)N1C[C@H](C)[C@@H](CN(C)C(=O)Nc2ccccc2)Oc2ccc(NC(=O)Cc3ccccc3)cc2C1=O	-	-	.	.	.	.	.
CCCCCCSc1nnc(-c2cnn(-c3ccccc3)c2-n2cccc2)n1C	-	44	-	-	-	-	58
O=C(NC1CCCCC1)c1cccc(N2C(=O)CCC2=O)c1	-	-	.	.	.	.	.
Cc1ccccc1CSc1nnc(NC(=O)C2COc3ccccc3O2)s1 (stereo not drawn)	-	49	-	-	-	-	61
C#CCOCCOCCOCCNc1nc(N2CCN(C(=O)CCCCCCCCCCNC(=O)[C@H](CCCCN)n3cc(C)nn3)CC2)nc(N2CCN(C(=O)CCCCCCCCCCNC(=O)[C@H](CCCN=C(N)N)n3cc(C[C@@H](C)CC)nn3)CC2)n1	.	69	.	.	.	.	70
CCCOC(=O)c1c(NC(=O)CCCn2nc([N+](=O)[O-])c(Cl)c2C)sc(C(=O)OC)c1C	-	62	-	-	-	-	57
C#CCOCCOCCOCCNc1nc(N2CCN(C(=O)CCCCCCCCCCNC(=O)[C@H](CCCCN)n3cc(CCO)nn3)CC2)nc(N2CCN(C(=O)CCCCCCCCCCNC(=O)[C@H](CCCCN)n3cc(C[C@@H](C)CC)nn3)CC2)n1	.	75	.	.	.	.	-	ATG4B confirm=-
COc1ccc(Nc2nc(-c3ccccc3)c3ccccc3n2)cc1	-	-	-	-	-	-	.

Screening data as filed in PubChem.
